SR-BI HDL uptake: blocks mouse SR-BI lipid uptake from DiI-HDL; inhibition, % at 12.5 µM; AID 488896; ldlA[mSR-BI] CHO cells, DiI-HDL uptake fluorescence, 3 h; hit rate 0.96% among 320,000; Q61009;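 active = mean replicate inhibition of at least 70% and a set share of replicates each scoring 70 or more; inconclusive = meets just one of the two criteria; inactive = fails both criteria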;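 also: 0% = median of neutral control wells and 100% = median of positive control wells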
XiGFP reactiv: reactivates the inactive X chromosome in mouse fibroblasts; XiGFP mouse fibroblasts, % GFP-positive cells imaging, 3 d; cells co-treated with 5-aza-dC sensitizer; scaled so ellipticine positive control = 100%; activation, % at 7.58 µM; hit rate 0.055% among 360,000; AID 743238;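 active = mean normalized replicate activation at least 10% and every replicate at or above 10%; inconclusive = only one of the two criteria met; inactive = mean below 10% and not all replicates reach 10%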;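 also: 0% = median of on-plate neutral control wells and 100% = ellipticine 6 µM median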
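System: 68-5-11 XiGFP fibroblast line; Timing: 3 days compound exposure; Compound dosing: one concentration, pinned; Benchmarks: positive control ellipticine, 6 µM final; Buffer or medium: DMEM containing 5-aza-dC.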
HGIII-sPLA2 inh: Inhibits HGIII-sPLA2 liposome hydrolysis, primary screen; QFRET BODIPY PC-A2 liposome hydrolysis, fluorescence; Q9NZ20; hit rate 0.56% among 370,000; inhibition, % at 12.2 µM;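 active = inhibition above mean plus 3 SD of compounds lying within the high and low control bounds, cut at about 19% in these data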;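 also: 0% = median of test compound wells and 100% = no enzyme DMSO wells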
ARNT TACC3 PPI: ARNT/TACC3 interaction disruption | AlphaScreen His-ARNT PAS-B/GST-TACC3 binding, luminescence; TACC3 fragment carries E629A point mutation | hit rate 0.66% among 390,000 | Q9Y6A5 | inhibition, % at 9.99 µM;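 active = mean inhibition of replicates at least 50% and at least half of replicates each reaching 50%; inconclusive = half or more replicates reach 50% but mean below 50%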;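 also: 0% = complete ARNT plus TACC3 wells and 100% = ARNT alone without TACC3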
NSD2 HMT inh: blocks human histone methyltransferase NSD2. O96028. NSD2 peptide methylation, AlphaScreen, 120 min. inhibition, % at 12.5 µM. hit rate 0.54% among 310,000. AID 743445; in the data active = inhibition above about 50%
Target sequence (O96028 whole entry, looked up): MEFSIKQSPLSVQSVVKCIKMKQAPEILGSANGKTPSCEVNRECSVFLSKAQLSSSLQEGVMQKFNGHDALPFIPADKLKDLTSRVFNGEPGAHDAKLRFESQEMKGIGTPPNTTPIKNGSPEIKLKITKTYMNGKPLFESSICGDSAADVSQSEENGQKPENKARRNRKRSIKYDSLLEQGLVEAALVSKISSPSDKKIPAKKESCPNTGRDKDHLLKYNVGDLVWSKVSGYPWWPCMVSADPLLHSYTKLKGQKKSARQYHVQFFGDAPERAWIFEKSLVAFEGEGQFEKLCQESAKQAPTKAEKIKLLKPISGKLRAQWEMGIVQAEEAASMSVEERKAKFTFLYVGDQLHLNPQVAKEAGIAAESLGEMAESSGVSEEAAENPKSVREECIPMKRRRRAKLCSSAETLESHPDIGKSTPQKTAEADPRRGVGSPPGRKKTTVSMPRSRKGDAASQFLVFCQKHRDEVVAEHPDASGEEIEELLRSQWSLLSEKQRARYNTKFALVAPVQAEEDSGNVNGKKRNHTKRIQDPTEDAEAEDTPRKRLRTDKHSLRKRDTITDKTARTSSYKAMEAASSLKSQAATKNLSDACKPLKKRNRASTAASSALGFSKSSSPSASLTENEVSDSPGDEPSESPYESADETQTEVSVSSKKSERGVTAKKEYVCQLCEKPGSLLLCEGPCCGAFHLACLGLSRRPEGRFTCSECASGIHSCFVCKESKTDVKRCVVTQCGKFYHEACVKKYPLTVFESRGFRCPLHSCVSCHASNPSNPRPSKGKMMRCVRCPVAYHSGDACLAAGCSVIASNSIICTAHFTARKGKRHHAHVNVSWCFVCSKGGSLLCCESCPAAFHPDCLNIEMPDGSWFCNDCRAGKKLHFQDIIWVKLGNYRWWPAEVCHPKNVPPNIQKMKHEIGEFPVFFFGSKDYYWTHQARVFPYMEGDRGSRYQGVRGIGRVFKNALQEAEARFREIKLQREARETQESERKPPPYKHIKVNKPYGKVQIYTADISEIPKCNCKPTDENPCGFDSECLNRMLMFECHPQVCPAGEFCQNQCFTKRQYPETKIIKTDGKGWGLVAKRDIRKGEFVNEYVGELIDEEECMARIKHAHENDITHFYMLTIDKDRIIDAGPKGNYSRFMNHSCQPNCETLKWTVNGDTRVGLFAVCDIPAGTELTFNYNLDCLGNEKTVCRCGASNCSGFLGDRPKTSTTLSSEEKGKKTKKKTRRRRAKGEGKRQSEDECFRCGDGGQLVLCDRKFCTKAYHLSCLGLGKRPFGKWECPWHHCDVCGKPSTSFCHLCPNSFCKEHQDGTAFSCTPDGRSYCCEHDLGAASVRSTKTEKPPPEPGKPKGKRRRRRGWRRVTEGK
SR-BI DiI-HDL act: activators of SR-BI mediated HDL lipid uptake. activation, % at 12.5 µM. hit rate 0.096% among 320,000. CHO ldlA[mSR-BI] cells, DiI-HDL uptake fluorescence, 3 h; 100 = double the neutral-control signal;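 active = mean replicate activation of at least 60% and every replicate at or above 60%; inconclusive = mean or all-replicate condition met, but not both; inactive = mean below 60% and not all replicates reaching 60%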;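 also: 0% = median plate neutral-control signal and 100% = twice that signal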
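Material: SR-BI-overexpressing, LDLR-lacking CHO cells; schedule: compound exposure 3 h, 37 °C; reagent: DiI-labelled HDL at 10 µg/mL final; technique: bottom-read fluorescence, 550/595 nm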
DiI quench: DiI fluorescence quenching in cell-free counter-screen; shares compounds with SR-BI HDL uptake; cell-free DiI-HDL fluorescence quenching, 30 min; AC50, µM (titrated, usually from 35 µM), for the others: at the top dose activity change, negative = quenching; hit rate 20% among 470; AID 540326;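 active = quenching, a falling signal, with AC50 below a set limit tied to the top valid dose, actives reach about 32 µM in these data; inconclusive = no clear call, values can overlap the other calls; inactive = rising signal, and the rest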
ARNT Alpha ctr: interferes with AlphaScreen signal, flagging false ARNT-TACC3 hits | shares compounds with ARNT TACC3 PPI | His-ARNT PASB-GST AlphaScreen artifact counter-screen, luminescence | AC50, µM (doses to about 68 µM), inactives show at the highest dose activity change, negative = signal decrease | hit rate 50% among 1,200;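 active = every separate test run was called active for a drop in luminescence, with AC50 within twice the top valid dose, actives reach about 71 µM in these data; inconclusive = the separate test runs disagree in their calls; inactive = all runs inactive, including signal change in the wrong direction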
sPLA2 confirm: human GIII-sPLA2 inhibition, confirmation | hit rate 34% among 2,000 | AID 743280 | shares compounds with HGIII-sPLA2 inh | recombinant hGIII-sPLA2, BODIPY PC-A2 QFRET fluorescence | inhibition, % at 12.2 µM;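 active = mean inhibition across triplicates above the hit cutoff set in the earlier primary screen, cut at about 19% in these data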;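 also: 0% = enzyme with DMSO and 100% = DMSO wells lacking enzyme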
BODIPY interf: 535nm fluorescence interference, HGIII-sPLA2 counter-screen; inhibition, % at 12.2 µM; hit rate 8.5% among 2,000; BODIPY FL product fluorescence interference, QFRET; shares compounds with HGIII-sPLA2 inh;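 active = average inhibition above the solvent-only control mean plus 3 SD, cut at about 6% in these data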;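 also: 0% = DMSO with substrate plus product and 100% = DMSO with substrate alone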
Alpha artifact: counter-screen for NSD2 inhibitors: AlphaScreen artifacts. shares compounds with NSD2 HMT inh. hit rate 9.4% among 1,500. AlphaScreen artifact counterscreen, preloaded methylated H4 peptide. AC35, µM (top dose mostly 10 µM), inactives show at the highest dose activity change, negative = signal loss; call rule not given here
* marks the source's active call; other numbers are inactive results; i = inactive; ? = inconclusive; . = no result shown; + = active, no number. Most compounds without a hit are left out; they make up all but 2% or so of the library.

SMILES | SR-BI HDL uptake | XiGFP reactiv | HGIII-sPLA2 inh | ARNT TACC3 PPI | NSD2 HMT inh | SR-BI DiI-HDL act | others
COc1ccc(C)cc1NC(=O)N1CCC2(CC1)OCCO2 | -38 | 0 | -4 | . | -1 | 38
CCCCCCC(=O)c1c(O)n(-c2ccc(OC)cc2)c(=O)[nH]c1=O (tested in a mixture with another compound) | -15 | 0 | -1 | -2 | 0 | 15
COc1cc(OC)c(OC)cc1CN1CCN(C(=O)COc2ccc3ccccc3c2)CC1 | . | 0 | -11 | 11 | 10 | .
CCCCn1c(N)c(C(=O)OCCOC)c2nc3ccccc3nc21 | . | 0 | 0 | . | 20 | .
CC(C)NC1(c2ccccc2)CCCCC1 | . | . | 0 | . | . | .
CCCNC(=O)c1c(N)n(CC2CCCO2)c2nc3ccccc3nc12 (stereo unspecified) | 6 | . | -5 | -15 | . | -6
CC[n+]1c(-c2ccccc2)c2cc(N)ccc2c2ccc(N)cc21 | -8 | 2 | 3 | 1 | 178* | 8
O=C(C[n+]1ccn(CCCNP2(=O)C=C(c3ccccc3)OC(c3ccccc3)=C2)c1)c1ccccc1 | 0 | 0 | -63 | . | 1 | 0
Nc1c(Br)cc2c3c(cccc13)-c1ccccc1-2 | . | 27* | 5 | . | 15 | .
Nc1cc(Cl)c2nonc2c1[N+](=O)[O-] | -70 | 2 | 16 | 6 | 9 | 70*
CC(C)OCCCNC(=O)c1c(N)n(CC2CCCO2)c2nc3ccccc3nc12 (stereo unspecified) | -3 | . | -13 | 2 | 99* | 3
CCCCOCCCn1c(N)c(C(=O)OCCOC)c2nc3ccccc3nc21 | -8 | . | 4 | 68* | -3 | 8 | ARNT Alpha ctr=-10%
CCC1([N+](=O)[O-])COP(=O)(NCc2cccnc2)OC1 (stereo unspecified) | -24 | 0 | -2 | -3 | 0 | 24
O=c1cccc2n1CC1CC2CN(S(=O)(=O)c2cc(Cl)ccc2Cl)C1 (stereo unspecified) | -16 | 0 | 8 | -9 | -3 | 16 | DiI quench=-3%
O=[N+]([O-])c1c(Cl)c(Cl)c(Cl)c(Cl)c1Cl | -10 | 0 | 5 | 4 | -2 | 10
COc1ccc(CC2C(=O)NC(=O)NC2=O)c(OC)c1 | 2 | . | 3 | -4 | -2 | -2
CN1CCN(c2ccc([N+](=O)[O-])c3cccnc23)CC1 | -6 | . | -3 | 2 | 1 | 6
COc1ccc(Cc2c(O)[nH]c(=O)[nH]c2=O)c(OC)c1 | . | 0 | 2 | 15* | 0 | . | ARNT Alpha ctr=-4%
COCCCn1c(N)c(C(=O)NCCC(C)C)c2nc3ccccc3nc21 | -7 | . | -8 | + | 109* | 7 | ARNT Alpha ctr=-2%;Alpha artifact=5%
Cc1ccc(Cn2cc(C=O)c(-c3ccc(C)cc3)n2)cc1 | -38 | 0 | 0 | -4 | 8 | 38
COc1cc2c(c(OC)c1OC)-c1ccc(O)c(=O)cc1[C@@H](N)CC2 | -7 | . | 1 | 58* | . | 7 | ARNT Alpha ctr=-35%
CN1CCN(c2ccc([N+](=O)[O-])c(N3CCCCC3)c2)CC1 | -6 | 0 | -5 | -13 | 13 | 6
CCOC(=O)c1cccc(C2=C(CNC(=O)c3cccnc3)[C@H]3CC[C@@H](C2)N3Cc2ccccc2)c1 | . | 0 | -3 | . | . | .
CC(C)Oc1ccc(C2(C#N)CC[N+](C)(C)CC2)cc1 | 1 | 0 | 22* | -8 | -2 | -1 | sPLA2 confirm=-2;BODIPY interf=-4
COc1cccc(CN2CCN(C(=O)COc3ccc4ccccc4c3)CC2)c1 | 86* | . | -14 | -9 | 1 | -86
SMILES | SR-BI HDL uptake | XiGFP reactiv | HGIII-sPLA2 inh | ARNT TACC3 PPI | NSD2 HMT inh | SR-BI DiI-HDL act | others
O=[N+]([O-])c1ccc(N2CCNCC2)cc1N1CCCCCC1 | -20 | 0 | 36* | 11 | 17 | 20 | sPLA2 confirm=17;BODIPY interf=-12
CCCCCn1c(N)c(C(=O)NCCN2CCOCC2)c2nc3ccccc3nc21 | 6 | . | -14 | -55 | -25 | -6
CC=Cc1ccc2n(c1=O)C[C@@H]1[C@@H](CO)[C@H](C(=O)N(C)C)[C@H]2N1C (mixture of isomers) | . | 0 | . | 0 | . | .
COc1ccc(-c2cc(=NCCC(=O)O)c3cc(C)ccc3o2)cc1 | -2 | 0 | -1 | 30* | -3 | 2 | ARNT Alpha ctr=-30%
CC(C)NC1C2CCC(CC2)C1(O)c1ccc(Cl)c(Cl)c1 (stereo unspecified) | . | 0 | 3 | . | -1 | .
N#Cc1ccc(Nc2nc(-c3ccc(O)cc3O)cs2)cc1C(F)(F)F | 103* | . | . | 4 | . | -103 | DiI quench=4.3µM*
CCCCn1c(NC(=O)c2ccco2)c(C(=O)OCC)c2nc3ccccc3nc21 | -7 | . | 7 | 30* | 175* | 7 | ARNT Alpha ctr=-14%;Alpha artifact=2%
CC(=Nc1ccccc1N)c1c(O)n(C)c(=O)n(C)c1=O | 17 | 0 | 20* | -2 | -1 | -17 | sPLA2 confirm=6;BODIPY interf=-6
CCOC(=O)c1cc2c(cn1)[C@@H](CCO)NC2 | -7 | 0 | 1 | 55* | . | 7 | ARNT Alpha ctr=-6%
CNC1(c2ccc(F)cc2)CCCCC1 | ? | 0 | 7 | -10 | -5 | -72 | DiI quench=-3%
Cc1ccc(N2Cc3ccccc3-n3nncc3C2)cc1 | . | 0 | 3 | . | . | .
CN1CCN(C(=O)COc2ccc(N(C)S(=O)(=O)c3ccc(F)cc3)cc2)CC1 | 29 | 0 | -3 | 3 | -2 | -29
O=[N+]([O-])c1ccc(NCCO)c2ncccc12 | -4 | . | 22* | -15 | 4 | 4 | sPLA2 confirm=4;BODIPY interf=-1
c1ccc2c(c1)-c1cccc3cccc-2c13 | -14 | . | -1 | i | . | 14
